The results in this text go back to ChEMBL document CHEMBL1131013, “Synthesis and evaluation of analogues of the partial agonist 6-(propyloxy)-4-(methoxymethyl)-beta-carboline-3-carboxylic acid ethyl ester (6-PBC) and the full agonist 6-(benzyloxy)-4-(methoxymethyl)-beta-carboline-3-carboxylic acid ethyl ester (Zk 93423) at wild type and recombinant GABAA receptors” (J Med Chem, 1998).

In test [1] the target is GABA-A receptor; alpha-6/beta-3/gamma-2 (Homo sapiens, UniProt P18507+P28472+Q16445). Put plainly: Binding affinity measured using LtK- cell membranes expressing Gamma-aminobutyric acid A receptor alpha-6-beta-3-gamma-2. In short, it runs like this:
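Ltk- cells expressing human α6β3γ2, scraped into PBS and resuspended in 10 mM KH2PO4/100 mM KCl pH 7.4. 1 h at 4 °C to equilibrium, filtration, scintillation counting.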

The target in test [2] is T1, GABA-A receptor; alpha-5/beta-3/gamma-2 (Homo sapiens, UniProt P18507+P28472+P31644).
T1 sequence (P18507 whole entry): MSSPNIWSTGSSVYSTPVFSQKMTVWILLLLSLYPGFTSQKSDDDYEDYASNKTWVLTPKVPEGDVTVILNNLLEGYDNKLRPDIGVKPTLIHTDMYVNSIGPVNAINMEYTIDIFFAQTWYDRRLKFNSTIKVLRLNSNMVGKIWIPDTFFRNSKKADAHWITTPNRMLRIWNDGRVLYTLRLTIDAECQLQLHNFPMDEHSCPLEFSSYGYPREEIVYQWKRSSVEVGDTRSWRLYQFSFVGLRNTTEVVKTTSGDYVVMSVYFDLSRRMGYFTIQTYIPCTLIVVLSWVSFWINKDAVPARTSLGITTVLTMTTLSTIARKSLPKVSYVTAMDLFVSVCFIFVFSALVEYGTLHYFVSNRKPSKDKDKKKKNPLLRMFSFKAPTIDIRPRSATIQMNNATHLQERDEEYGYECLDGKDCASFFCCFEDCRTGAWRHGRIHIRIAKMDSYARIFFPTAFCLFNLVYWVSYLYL
T1 sequence (P28472 whole entry): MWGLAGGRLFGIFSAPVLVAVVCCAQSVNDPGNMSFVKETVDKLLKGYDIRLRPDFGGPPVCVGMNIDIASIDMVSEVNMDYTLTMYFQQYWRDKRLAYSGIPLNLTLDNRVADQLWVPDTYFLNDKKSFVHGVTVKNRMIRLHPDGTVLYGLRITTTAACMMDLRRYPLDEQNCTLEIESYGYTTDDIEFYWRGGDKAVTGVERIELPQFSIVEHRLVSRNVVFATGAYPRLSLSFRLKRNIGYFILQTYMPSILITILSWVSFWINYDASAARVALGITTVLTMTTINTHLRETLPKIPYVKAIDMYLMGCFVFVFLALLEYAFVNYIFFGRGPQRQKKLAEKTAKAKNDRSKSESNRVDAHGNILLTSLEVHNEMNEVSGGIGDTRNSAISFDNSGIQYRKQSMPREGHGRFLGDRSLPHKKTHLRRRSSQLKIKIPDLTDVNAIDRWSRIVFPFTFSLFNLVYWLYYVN
T1 sequence (P31644 whole entry): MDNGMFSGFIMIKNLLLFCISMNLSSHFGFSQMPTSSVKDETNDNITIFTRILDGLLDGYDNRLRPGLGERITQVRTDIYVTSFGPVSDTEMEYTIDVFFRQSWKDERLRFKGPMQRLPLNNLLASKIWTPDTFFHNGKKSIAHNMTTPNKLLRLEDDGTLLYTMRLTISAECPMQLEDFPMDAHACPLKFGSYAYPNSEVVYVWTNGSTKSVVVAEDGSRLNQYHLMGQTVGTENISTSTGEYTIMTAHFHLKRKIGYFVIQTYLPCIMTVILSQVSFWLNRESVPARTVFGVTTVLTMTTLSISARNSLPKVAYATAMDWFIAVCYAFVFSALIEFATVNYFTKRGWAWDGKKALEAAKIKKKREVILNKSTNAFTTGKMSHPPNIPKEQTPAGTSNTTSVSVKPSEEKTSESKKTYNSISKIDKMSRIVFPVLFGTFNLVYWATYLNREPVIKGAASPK
Put plainly: Binding affinity measured using LtK- cell membranes expressing Gamma-aminobutyric acid A receptor alpha-5-beta-3-gamma-2.

Test [3] deals with T2, GABA-A receptor; alpha-1/beta-3/gamma-2 (Homo sapiens, UniProt P14867+P18507+P28472).
T2 sequence (P14867 whole entry): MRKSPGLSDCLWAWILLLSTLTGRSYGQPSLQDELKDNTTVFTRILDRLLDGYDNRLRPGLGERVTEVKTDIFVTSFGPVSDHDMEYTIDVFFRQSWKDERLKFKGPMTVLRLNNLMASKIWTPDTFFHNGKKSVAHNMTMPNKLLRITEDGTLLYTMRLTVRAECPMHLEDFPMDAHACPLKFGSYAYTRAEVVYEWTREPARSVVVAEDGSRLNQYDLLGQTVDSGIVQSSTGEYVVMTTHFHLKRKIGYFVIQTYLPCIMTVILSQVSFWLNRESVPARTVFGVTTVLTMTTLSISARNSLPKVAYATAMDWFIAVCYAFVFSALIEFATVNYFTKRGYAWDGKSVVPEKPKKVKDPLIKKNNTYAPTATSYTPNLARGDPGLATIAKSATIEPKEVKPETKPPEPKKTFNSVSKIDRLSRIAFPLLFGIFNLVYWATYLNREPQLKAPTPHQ
T2 sequence (P18507 whole entry): T1 sequence (P18507 whole entry)
T2 sequence (P28472 whole entry): T1 sequence (P28472 whole entry)
Put plainly: Binding affinity measured using LtK- cell membranes expressing GABA alpha-1-beta-3-gamma-2 receptor.

The target of test [4] is T3, GABA-A receptor; alpha-3/beta-3/gamma-2 (Homo sapiens, UniProt P18507+P28472+P34903).
T3 sequence (P18507 whole entry): T1 sequence (P18507 whole entry)
T3 sequence (P28472 whole entry): T1 sequence (P28472 whole entry)
T3 sequence (P34903 whole entry): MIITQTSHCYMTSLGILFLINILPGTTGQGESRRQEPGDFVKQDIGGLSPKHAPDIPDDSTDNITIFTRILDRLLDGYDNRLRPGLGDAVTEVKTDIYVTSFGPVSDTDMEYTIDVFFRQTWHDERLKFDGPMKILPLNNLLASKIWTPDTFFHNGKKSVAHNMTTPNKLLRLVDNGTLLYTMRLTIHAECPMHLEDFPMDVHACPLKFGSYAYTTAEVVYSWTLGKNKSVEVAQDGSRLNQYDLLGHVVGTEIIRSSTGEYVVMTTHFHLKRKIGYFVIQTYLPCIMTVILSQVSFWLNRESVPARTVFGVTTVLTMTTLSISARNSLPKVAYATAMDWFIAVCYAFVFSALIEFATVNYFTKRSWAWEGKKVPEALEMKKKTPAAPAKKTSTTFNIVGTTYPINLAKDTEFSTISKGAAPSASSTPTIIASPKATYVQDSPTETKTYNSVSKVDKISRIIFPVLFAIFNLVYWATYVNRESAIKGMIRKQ
Put plainly: Binding affinity measured using LtK- cell membranes expressing GABA alpha-3-beta-3-gamma-2 receptor.

Test [5] concerns the target T4, GABA-A receptor; alpha-2/beta-3/gamma-2 (Homo sapiens, UniProt P18507+P28472+P47869).
T4 sequence (P18507 whole entry): T1 sequence (P18507 whole entry)
T4 sequence (P28472 whole entry): T1 sequence (P28472 whole entry)
T4 sequence (P47869 whole entry): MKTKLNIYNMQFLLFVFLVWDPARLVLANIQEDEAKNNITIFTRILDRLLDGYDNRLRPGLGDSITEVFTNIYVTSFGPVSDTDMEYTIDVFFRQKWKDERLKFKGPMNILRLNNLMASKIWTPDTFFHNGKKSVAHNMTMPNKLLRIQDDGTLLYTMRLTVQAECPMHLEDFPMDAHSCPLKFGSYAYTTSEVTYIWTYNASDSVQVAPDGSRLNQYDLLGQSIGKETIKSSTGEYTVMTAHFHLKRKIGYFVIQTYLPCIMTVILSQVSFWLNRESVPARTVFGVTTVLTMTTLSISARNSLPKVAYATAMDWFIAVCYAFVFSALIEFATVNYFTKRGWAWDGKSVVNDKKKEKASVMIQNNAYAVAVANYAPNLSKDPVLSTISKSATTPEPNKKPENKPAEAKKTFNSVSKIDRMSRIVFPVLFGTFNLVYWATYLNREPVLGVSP
Description: Binding affinity measured using LtK- cell membranes expressing GABA alpha-2-beta-3-gamma-2 receptor.

The target in test [6] is GABA-A receptor; anion channel. Description: Displacement of [3H]flunitrazepam from GABA-A Benzodiazepine receptor of rat brain cortical membranes. Type of test: cell membranes, Membrane. The method in brief: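 Rat cerebral cortex homogenized in 50 mM Tris-citrate, pH 7.4, and washed by centrifugation (20000g). […] Nonspecific binding with 10 μM Ro15-1788. Ended by vacuum filtration. IC50 estimated from at least six inhibitor concentrations; mean ± SEM of at least three determinations.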

Sequence of GABA-A receptor; alpha-6/beta-3/gamma-2 (Q16445 whole entry, one chain of several): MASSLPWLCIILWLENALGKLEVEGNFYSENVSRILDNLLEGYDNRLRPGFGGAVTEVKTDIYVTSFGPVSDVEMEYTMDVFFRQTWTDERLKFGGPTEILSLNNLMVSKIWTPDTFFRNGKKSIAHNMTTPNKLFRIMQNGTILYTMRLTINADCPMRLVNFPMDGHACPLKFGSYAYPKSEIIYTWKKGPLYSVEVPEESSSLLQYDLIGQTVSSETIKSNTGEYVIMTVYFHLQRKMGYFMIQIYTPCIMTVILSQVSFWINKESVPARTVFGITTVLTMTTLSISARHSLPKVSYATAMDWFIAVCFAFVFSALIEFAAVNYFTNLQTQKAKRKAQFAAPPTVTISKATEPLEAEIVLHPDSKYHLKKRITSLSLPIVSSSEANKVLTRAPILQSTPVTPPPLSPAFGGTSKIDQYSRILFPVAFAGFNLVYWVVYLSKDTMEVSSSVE

Regarding `CC(C)COc1cc2c(cn1)[nH]c1ccccc12`, the Ki in test [1] was more than 10000 nM; in test [2] it was 1000 nM; in test [3], 24.9 nM; in test [4], 139 nM; in test [5] it was 124 nM.

For `CCOC(=O)c1[nH]cc2nc3cc(OC)c(OC)cc3c-2c1CC`, the Ki in test [1] turned out to be 74.9 nM; in test [2] it was 3.3 nM; in test [3], 6.2 nM; in test [4], 4 nM; in test [5], 18.7 nM.

In turn, `CCCOc1ccc2[nH]c3cnc(C(=O)OC(C)C)c(COC)c3c2c1` registered an IC50 in test [6] of 30.8 nM. This counts as double-digit nanomolar.

As for `CCOc1[nH]cc2nc3cc(OC)c(OC)cc3c-2c1CC`, the Ki in test [1], in test [2], in test [3], in test [4] and in test [5] was more than 300 nM each time.

For `CCCCOc1cc2c(cn1)[nH]c1ccccc12`, the inhibitory constant (Ki) in test [1] was more than 1000 nM; in test [2], 1000 nM; in test [3], 36.9 nM; in test [4] it was 245 nM; in test [5], 194 nM.

With `CCOC(=O)c1ncc2[nH]c3ccccc3c2c1COC`, the Ki in test [1] came out at 1150 nM; in test [2], 10.4 nM; in test [3], 0.6 nM; in test [4], 4.8 nM; in test [5], 2.8 nM.

Regarding `CCOC(=O)c1[nH]cc2nc3ccc(OCc4ccccc4)cc3c-2c1CC`, the Ki in test [1] is more than 10000 nM; in test [2], 67.3 nM; in test [3], 20.8 nM; in test [4], 58.7 nM; in test [5], 78.3 nM.

Take `CC(C)Oc1cc2c(cn1)[nH]c1ccccc12`: the Ki in test [1] was more than 10000 nM; in test [2], more than 10000 nM; in test [3], 283 nM; in test [4], more than 3000 nM; in test [5], more than 3000 nM.

On to `CCC(C)Oc1cc2c3ccccc3nc-2c[nH]1` (configuration not stated), for which the Ki in test [1] is more than 10000 nM; in test [2], more than 10000 nM; in test [3], 245 nM; in test [4], 869 nM; in test [5], 818 nM.

`CCOC(=O)c1ncc2c(c1CC)c1cc(OCc3cccc4ccccc34)ccc1n2C` had an IC50 in test [6] of more than 1000 nM.

`CCc1c(OC)[nH]cc2nc3cc(OC)c(OC)cc3c1-2`: the Ki in test [1], in test [2], in test [3], in test [4] and in test [5] was more than 300 nM each time.

Turning to `CCCCCCCCOc1ccc2c(c1)c1c(CC)c(C(=O)OCC)ncc1n2C`, the IC50 in test [6] is more than 1000 nM.

Turning to `CCOC(=O)c1cc2c3cc(OCc4ccccc4)ccc3n(C)c2cn1`, in test [6], the IC50 was more than 5000 nM.

On to `CC(C)(C)OC(=O)c1cc2c3ccccc3nc-2c[nH]1`, for which the Ki in test [1] is more than 5000 nM; in test [2], 111 nM; in test [3], 0.72 nM; in test [4], 18.9 nM; in test [5], 15 nM.

With `CCOC(=O)c1ncc2[nH]c3ccc(OCc4ccccc4)cc3c2c1COC`, the inhibitory constant (Ki) in test [1] was more than 1000 nM; in test [2], 4.5 nM; in test [3], 4.1 nM; in test [4] it was 6 nM; in test [5], 4.2 nM.

In the case of `COCc1c(C(=O)OC(C)C)ncc2[nH]c3ccc(OCc4ccccc4)cc3c12` [ABECARNIL], the inhibition constant Ki was more than 10000 nM in test [1]; 6 nM in test [2]; 12.4 nM in test [3]; 7.5 nM in test [4]; 15.3 nM in test [5].

For the compound `CCCOc1cc2c(cn1)[nH]c1ccccc12`, the inhibition constant (Ki) is more than 1000 nM in test [1]; 591 nM in test [2]; 5.3 nM in test [3]; 68.8 nM in test [4]; 52.3 nM in test [5].

On to `Cc1nnc2ccc(-c3cccc(C(F)(F)F)c3)nn12` [CI-218872], for which the Ki in test [1] is more than 10000 nM; in test [2] it was 561 nM; in test [3], 57 nM; in test [4], 1160 nM; in test [5] it was 1960 nM.

For `CCOC(=O)c1cc2c(cn1)[nH]c1ccccc12`, affinity in test [3] was put at a Ki of 1.2 nM. In other words, the single-digit nanomolar range.

`Cc1ccc(-c2nc3ccc(C)cn3c2CC(=O)N(C)C)cc1` [ZOLPIDEM]: the Ki in test [1] and in test [2] was more than 10000 nM each time.

With `CC(C)CCOc1cc2c3ccccc3nc-2c[nH]1`, the Ki in test [1] is more than 10000 nM; in test [2], more than 3000 nM; in test [3] it was 350 nM; in test [4], more than 3000 nM; in test [5], more than 3000 nM.

With `CCOC(=O)c1ncc2c(c1CC)c1ccccc1n2C`, the Ki was more than 10000 nM in test [1]; more than 1000 nM in test [2]; more than 1000 nM in test [3]; more than 1000 nM in test [4]; more than 1000 nM in test [5].

Regarding `CCc1c(C(=O)OC)ncc2[nH]c3cc(OC)c(OC)cc3c12`, the Ki in test [1] worked out at 134 nM; in test [2], 1 nM; in test [3], 5.7 nM; in test [4] it was 4 nM; in test [5], 8.3 nM.

As to `c1ccc(COc2cc3c4ccccc4nc-3c[nH]2)cc1`, the Ki in test [1] was more than 10000 nM; in test [2], more than 10000 nM; in test [3], 830 nM; in test [4], more than 3000 nM; in test [5] it was more than 3000 nM.

The Ki is a measure of affinity in units of concentration, obtained from inhibition or displacement. Low values mean higher affinity, high ones lower affinity. In general, IC50 refers to the concentration that inhibits the measured activity by half. Lower therefore signals greater potency in that assay.
